Converted amounts (≈) assume the structure as drawn. The source made the active and inactive calls. How the calls were made is not given here.
Key:
[1] = tested on: Escherichia coli; experiment: Antibacterial activity against Escherichia coli at 1 mM by almar blue dye reduction assay; assay type: functional, organism-based
Outline: (§1)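 Single-point primary screen at 1 mM using Alamar Blue dye reduction as the growth read-out.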

[2] = tested on: Bacillus cereus; experiment: Antibacterial activity against Bacillus cereus by almar blue dye reduction assay; assay type: functional
Outline: (§2)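 Compounds advanced from the 1 mM screen were tested over a dilution series, with a top concentration of 1 mM, using Alamar Blue dye reduction. MIC is the lowest concentration with no dye reduction. Where inhibition was partial with some growth at the top concentration, the value is reported as '>'.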

[3] = tested on: Pseudomonas aeruginosa; experiment: Antibacterial activity against Pseudomonas aeruginosa at 1 mM by almar blue dye reduction assay; assay type: functional, organism-based; outline: as §1
[4] = tested on: Bacillus subtilis; experiment: Antibacterial activity against Bacillus subtilis by almar blue dye reduction assay; assay type: functional; outline: as §2
[5] = tested on: Bacillus anthracis; experiment: Antibacterial activity against Bacillus anthracis by almar blue dye reduction assay; assay type: functional
[6] = tested on: Candida albicans; experiment: Antifungal activity against Candida albicans by almar blue dye reduction assay; assay type: functional; outline: as §2
[7] = tested on: Staphylococcus aureus; experiment: Antibacterial activity against Staphylococcus aureus at 1 mM by almar blue dye reduction assay; assay type: functional, organism-based; outline: as §1
[8] = tested on: Cryptococcus neoformans; experiment: Antifungal activity against Cryptococcus neoformans at by almar blue dye reduction assay; assay type: functional; outline: as §2
[9] = tested on: Saccharomyces cerevisiae; experiment: Antifungal activity against Saccharomyces cerevisiae by almar blue dye reduction assay; assay type: functional; outline: as §2
[10] = tested on: Staphylococcus aureus; experiment: Antibacterial activity against Staphylococcus aureus by almar blue dye reduction assay; assay type: functional; outline: as §2
[11] = tested on: Saccharomyces cerevisiae; experiment: Antifungal activity against Saccharomyces cerevisiae at 1 mM by almar blue dye reduction assay; assay type: functional, organism-based; outline: as §1
[12] = tested on: Candida albicans; experiment: Antifungal activity against Candida albicans at 1 mM by almar blue dye reduction assay; assay type: functional, organism-based; outline: as §1
[13] = tested on: Bacillus subtilis; experiment: Antibacterial activity against Bacillus subtilis at 1 mM by almar blue dye reduction assay; assay type: functional, organism-based; outline: as §1
[14] = tested on: Escherichia coli; experiment: Antibacterial activity against Escherichia coli by almar blue dye reduction assay; assay type: functional; outline: as §2
[15] = tested on: Pseudomonas aeruginosa; experiment: Antimicrobial activity against Pseudomonas aeruginosa by almar blue dye reduction assay; assay type: functional; outline: as §2

SMILES | Activity [1] | MIC [2] [µg/mL] | Activity [3] | MIC [4] [µg/mL] | MIC [5] [µg/mL] | MIC [6] [µg/mL] | Activity [7] | MIC [8] [µg/mL] | MIC [9] [µg/mL] | MIC [10] [µg/mL] | Activity [11] | Activity [12] | Activity [13] | MIC [14] [µg/mL] | MIC [15] [µg/mL]
C[C@H](C[C@@H]1CC[C@H]([C@@H](C)C(=O)N2CCN(CC3CCCO3)CC2)O1)n1cc(C#CCOc2cccc(-c3ccccc3)c2)nn1 (stereo not given in full) | inactive | 150 (≈ 245 µM) | inactive | 880 (≈ 1440 µM) | > 590 | 590 (≈ 964 µM) | inactive | 290 (≈ 474 µM) | 290 (≈ 474 µM) | – | – | – | – | – | –
C[C@H](C[C@@H]1CC[C@H]([C@@H](C)C(=O)N(C)Cc2ccccc2)O1)n1cc(C#CCN(C)CCc2ccccc2)nn1 | inactive | 250 (≈ 474 µM) | inactive | 250 (≈ 474 µM) | 250 (≈ 474 µM) | – | – | 500 (≈ 947 µM) | – | 500 (≈ 947 µM) | inactive | inactive | – | – | –
CCCCN(CC#Cc1cn([C@H](C)C[C@@H]2CC[C@H]([C@@H](C)C(=O)N(C)Cc3ccccc3)O2)nn1)CCCC | inactive | 250 (≈ 479 µM) | inactive | 250 (≈ 479 µM) | 500 (≈ 958 µM) | – | – | 250 (≈ 479 µM) | – | 500 (≈ 958 µM) | inactive | inactive | – | – | –
CCCCCC#Cc1cn([C@H](C)C[C@@H]2CC[C@H]([C@@H](C)C(=O)N(C)Cc3ccccc3)O2)nn1 | inactive | 640 (≈ 1420 µM) | inactive | – | 430 (≈ 954 µM) | – | inactive | 430 (≈ 954 µM) | 430 (≈ 954 µM) | – | – | inactive | inactive | – | –
CCOC(=O)C#Cc1cn([C@H](C)CC2CCC([C@@H](C)C(=O)N3CCN(CC4CCCO4)CC3)O2)nn1 (single isomer, unassigned) | – | 240 (≈ 478 µM) | – | 240 (≈ 478 µM) | > 480 | 240 (≈ 478 µM) | – | 480 (≈ 957 µM) | 240 (≈ 478 µM) | 120 (≈ 239 µM) | – | – | – | 120 (≈ 239 µM) | 480 (≈ 957 µM)

— ChEMBL document CHEMBL1155099, “Natural products in parallel synthesis: triazole libraries of nonactic acid” (2008)
